Assay results from ChEMBL document CHEMBL2346554, “Extreme multidrug resistant HIV-1 protease with 20 mutations is resistant to novel protease inhibitors with P1'-pyrrolidinone or P2-tris-tetrahydrofuran” (J Med Chem, 2013).
Activity calls are given as the source filed them. The calls are words filed in the database; no cut-off is given here.

Tests used:
[1] = test system: Human immunodeficiency virus type 1 protease (Human immunodeficiency virus 1), Q72874 [Q7K,L10F,I13V,I15V,D30V,V32I,L33F,E35D,M36I,S37N,I47V,I54L,Q58E,I62V,L63P,A71V,I84V,N88D,L89T,L90M]; assay: Binding affinity to HIV1 protease Q7K, L10F, I13V, I15V, D30V, V32I, L33F, E35D, M36I, S37N, I47V, I54L, Q58E, I62V, L63P, A71V, I84V, N88D, L89T, L90M mutant expressed in Escherichia coli BL21 (DE3) assessed as association constant by isothermal titration calorimetric analysis
Outline: (§1)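 PR20 (1.8−2.15 mg/mL in 12 mM HCl) was folded by adding 5 mM sodium acetate pH 6, then 100 mM sodium acetate pH 5, and centrifuged. It was titrated in the ITC cell with inhibitor at ~10-fold the PR20 concentration, in matching buffer. Inhibitor concentration was estimated from the fitted N at known PR20, assuming 1:1 binding. KL = 1/KA.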

[2] = test system: Human immunodeficiency virus type 1 protease (Human immunodeficiency virus 1), Q72874 [Q7K,L10F,I13V,I15V,D30V,V32I,L33F,E35D,M36I,S37N,I47V,I54L,Q58E,I62V,L63P,A71V,I84V,N88D,L89T,L90M]; assay: Inhibition of transferrin receptor-fused HIV1 protease Q7K, L10F, I13V, I15V, D30V, V32I, L33F, E35D, M36I, S37N, I47V, I54L, Q58E, I62V, L63P, A71V, I84V, N88D, L89T, L90M mutant autoprocessing expressed in Escherichia coli up to 100 uM by SDS-PAGE analysis
Outline: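 TFR-fused PR20 precursor was expressed in E. coli cultures grown with increasing inhibitor in the medium, up to 100 μM. The protein was partially purified, and autoprocessing was assessed by SDS-PAGE against wild-type TFR-PR with inhibitor.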

[3] = test system: Human immunodeficiency virus type 1 protease (Human immunodeficiency virus 1), Q72874 [Q7K,L10F,I13V,I15V,D30V,V32I,L33F,E35D,M36I,S37N,I47V,I54L,Q58E,I62V,L63P,A71V,I84V,N88D,L89T,L90M]; assay: Binding affinity to HIV1 protease Q7K, L10F, I13V, I15V, D30V, V32I, L33F, E35D, M36I, S37N, I47V, I54L, Q58E, I62V, L63P, A71V, I84V, N88D, L89T, L90M mutant expressed in Escherichia coli BL21 (DE3) assessed as dissociation constant by isothermal titration calorimetric analysis; outline: as §1
[4] = biological target: Protease (Human immunodeficiency virus 1) (UniProt Q9YQ12); conditions: 0.5 to 8 uM
[5] = test system: Human immunodeficiency virus type 1 protease (Human immunodeficiency virus 1), Q72874 [Q7K,L10F,I13V,I15V,D30V,V32I,L33F,E35D,M36I,S37N,I47V,I54L,Q58E,I62V,L63P,A71V,I84V,N88D,L89T,L90M]; assay: Inhibition of transferrin receptor-fused HIV1 protease Q7K, L10F, I13V, I15V, D30V, V32I, L33F, E35D, M36I, S37N, I47V, I54L, Q58E, I62V, L63P, A71V, I84V, N88D, L89T, L90M mutant autoprocessing expressed in Escherichia coli at 100 to 150 uM by SDS-PAGE analysis
[6] = test system: Human immunodeficiency virus type 1 protease (Human immunodeficiency virus 1), Q72874 [Q7K,L10F,I13V,I15V,D30V,V32I,L33F,E35D,M36I,S37N,I47V,I54L,Q58E,I62V,L63P,A71V,I84V,N88D,L89T,L90M]; assay: Ratio of amprenavir dissociation constant K to compound dissociation constant K for HIV1 protease Q7K, L10F, I13V, I15V, D30V, V32I, L33F, E35D, M36I, S37N, I47V, I54L, Q58E, I62V, L63P, A71V, I84V, N88D, L89T, L90M mutant
[7] = biological target: Protease (Human immunodeficiency virus 1) (UniProt Q9YQ12); assay: Inhibition of HIV1 protease dimerization transfected in COS7 cells relative to darunavir; assay type: cell-based; conditions: COS-7

Row | SMILES | K [1] | inhibition [2] | K [3] | inhibition [4] | inhibition [5] | Ratio [6] | fold change (FC) [7]
1 | COc1ccc(S(=O)(=O)N(C[C@H]2CCC(=O)N2)C[C@@H](O)[C@H](Cc2ccccc2)NC(=O)O[C@@H]2C[C@@H]3CCO[C@@H]3C2)cc1 | 1.04 ×10⁶ /M | inactive | 960 nM |  |  |  | 
2 | CC(C)CN(C[C@@H](O)[C@H](Cc1ccccc1)NC(=O)O[C@H]1CO[C@H]2OCC[C@H]21)S(=O)(=O)c1ccc(N)cc1 | 24.5 ×10⁶ /M |  | 41 nM | Active | inactive |  | 
3 | COc1ccc(S(=O)(=O)N(CC(C)C)C[C@@H](O)[C@H](Cc2ccccc2)NC(=O)O[C@H]2CO[C@H]3O[C@@H]4OCC[C@@H]4[C@H]32)cc1 | 25.3 ×10⁶ /M | inactive | 39.5 nM |  |  | 4.5 | 10
4 | CC(C)CN(C[C@@H](O)[C@H](Cc1ccccc1)NC(=O)O[C@H]1CCOC1)S(=O)(=O)c1ccc(N)cc1 | 5.61 ×10⁶ /M |  | 178 nM |  | inactive |  | 
